ChEMBL document CHEMBL3526002, “Tissue distribution and identification of radioactivity components at elimination phase after oral administration of [¹⁴C]CS-1036, an α-amylase inhibitor, to rats” (Drug Metab Dispos, 2013)
Blank lines part the entries; values can stand above or below the molecule they belong to.

What was measured:
[1] = Drug uptake in albino F344/DuCrlCrlj rat assessed as radioactivity in oleic acid in adipose tissue homogenates at 10 mg/kg, po administered for 4 days by LC-MS/MS spectra analysis; conditions: in vivo, 96 h
[2] = Drug uptake in albino F344/DuCrlCrlj rat assessed as radioactivity in palmitic acid in adipose tissue homogenates at 10 mg/kg, po administered for 4 days by LC-MS/MS spectra analysis; conditions: in vivo, 96 h
Plasma [3] = assay: Drug uptake in albino F344/DuCrlCrlj rat assessed as radioactivity in glutamic acid in plasma protein at 10 mg/kg, po administered for 5 days by accelerator mass spectrometry analysis; type: ADME, organism-based; set-up: dose 10 mg/kg, dosed compound name [14C]CS-1036, route oral; conditions: in vivo, 120 h
Method in brief: (§1)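 Rats were dosed orally with [14C]CS-1036 at 10 mg/kg/day for 5 days. Pooled plasma protein was washed and HCl-hydrolysed, then PTC-derivatized. It was separated by HPLC (40°C, gradient, UV 254 nm) and fractionated every 6 s over 0–15 min. Fraction 14C was measured by AMS after subtracting matching control-plasma fractions. Peaks were assigned by retention time against amino acid standards, and each fraction was expressed as % of injected radioactivity.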

Plasma [4] = assay: Drug level in albino F344/DuCrlCrlj rat plasma treated with [14C]CS-1036 at 10 mg/kg, po after 8 to 72 hrs by liquid scintillation counting; type: ADME, organism-based; set-up: dose 10 mg/kg, dosed compound name [14C]CS-1036, route oral; conditions: in vivo
Plasma [5] = assay: Drug metabolism in albino F344/DuCrlCrlj rat plasma protein treated with at 10 mg/kg, po of [14C]CS-1036 administered for 5 days by liquid scintillation counting; type: ADME, organism-based; set-up: dose 10 mg/kg, dosed compound name [14C]CS-1036, route oral; conditions: in vivo, 120 h
Method in brief: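 Male F344/DuCrlCrlj rats (n = 3) received oral [14C]CS-1036 at 10 mg/kg/day for 5 days at 24-h intervals, with food freely available. Plasma was taken from the abdominal aorta 24 h after the fifth dose and pooled. It was precipitated with acetonitrile, and the pellets were washed with 0.4 M TCA, 80% methanol and 30% ether/ethanol until washes were below twice background. Pellets were HCl-hydrolysed, and recovered radioactivity was counted by LSC.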

Rattus norvegicus = assay: Half life in po dosed rat dosed and assessed as 1,4-dideoxy-1,4-imino-D-arabinitol level (M1); type: ADME, organism-based; set-up: dosed compound name M1; conditions: in vivo
Intestine = assay: Drug metabolism in po dosed rat in intestinal flora treated with [14C]CS-1036 by liquid scintillation counting; type: ADME, organism-based; set-up: dosed compound name [14C]CS-1036; conditions: in vivo
[6] = Drug excretion in po dosed rat urine dosed as [14C]CS-1036 assessed as 1,4-dideoxy-1,4-imino-D-arabinitol (M1) level up to 24 hrs; type: ADME, organism-based; set-up: dosed compound name [14C]CS-1036; conditions: in vivo
Plasma [7] = assay: Drug uptake in albino F344/DuCrlCrlj rat assessed as radioactivity in aspartic acid in plasma protein at 10 mg/kg, po administered for 5 days by accelerator mass spectrometry analysis; type: ADME, organism-based; set-up: dose 10 mg/kg, dosed compound name [14C]CS-1036, route oral; conditions: in vivo, 120 h
Method in brief: as §1

[8] = Systemic absorption of acarbose estimated from drug excretion in human urine; type: ADME; set-up: dosed compound name acarbose

Compound recovery [1]: Active
Compound: CCCCCCCC/C=C\CCCCCCCC(=O)O [OLEIC ACID]

Compound recovery [2]: Active
Compound: CCCCCCCCCCCCCCCC(=O)O [PALMITIC ACID]

Compound recovery (Plasma [3]): 36.5%
Compound: N[C@@H](CCC(=O)O)C(=O)O [GLUTAMIC ACID]

The next lines start with the molecule.

Compound: OC[C@H]1NC[C@@H](O)[C@@H]1O
Drug metabolism (Plasma [4]): metabolite_detected
Drug metabolism (Plasma [5]): metabolite_detected
t1/2 (Rattus norvegicus): 48 min
Drug metabolism (Intestine): metabolite_detected
Compound recovery [6]: 5.3%

Compound: N[C@@H](CC(=O)O)C(=O)O [ASPARTIC ACID]
Compound recovery (Plasma [7]): 18.5%

Compound: C[C@H]1O[C@H](O[C@H]2[C@H](O)[C@@H](O)[C@@H](O[C@H]3[C@H](O)[C@@H](O)C(O)O[C@@H]3CO)O[C@@H]2CO)[C@H](O)[C@@H](O)[C@@H]1N[C@H]1C=C(CO)[C@@H](O)[C@H](O)[C@H]1O (stereo not given in full) [ACARBOSE]
Fa [8]: 1.7%
